These results are taken from ChEMBL document CHEMBL1139970, “3,4-Dihydro-2H-benzo[1,4]oxazine derivatives as 5-HT6 receptor antagonists” (Bioorg Med Chem Lett, 2007).

For data set [1], the target named is 5-hydroxytryptamine receptor 6 (Homo sapiens, UniProt P50406). Put plainly: Displacement of [3H]LSD from human recombinant 5HT6 receptor expressed in HEK293 cells. The format is cell-based. Put shortly:
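Competition binding against [3H]LSD, run at 37 °C on HEK293 cells expressing recombinant human 5-HT6 receptor. Affinity is expressed as pKi, with standard deviation of the pKi estimates 0.05–0.3.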

Data set [2] is described as follows: Ratio of drug level in brain to plasma in rat at 2 mg/kg, iv after 1 hr. The format is ADME, organism-based. Also on record: dose 2 mg/kg, route intravenous. An outline of the steps: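 Rats received a single intravenous 2 mg/kg dose. At 1 h post-dose, drug levels in whole brain homogenate and plasma were quantified by HPLC–MS/MS, and the brain-to-plasma ratio was calculated.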

The target of data set [3] is T1, hERG (KCNH2) (Homo sapiens, UniProt Q12809). The data set can be described thus: Inhibition of hERG current at 1 uM by patch clamp electrophysiology assay. The format is toxicity. Put shortly: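 Conventional patch-clamp electrophysiology measuring inhibition of hERG outward current at a single test concentration. Baseline set to 0%; mean with SEM from n = 2 cells.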
T1 sequence (Q12809 whole entry): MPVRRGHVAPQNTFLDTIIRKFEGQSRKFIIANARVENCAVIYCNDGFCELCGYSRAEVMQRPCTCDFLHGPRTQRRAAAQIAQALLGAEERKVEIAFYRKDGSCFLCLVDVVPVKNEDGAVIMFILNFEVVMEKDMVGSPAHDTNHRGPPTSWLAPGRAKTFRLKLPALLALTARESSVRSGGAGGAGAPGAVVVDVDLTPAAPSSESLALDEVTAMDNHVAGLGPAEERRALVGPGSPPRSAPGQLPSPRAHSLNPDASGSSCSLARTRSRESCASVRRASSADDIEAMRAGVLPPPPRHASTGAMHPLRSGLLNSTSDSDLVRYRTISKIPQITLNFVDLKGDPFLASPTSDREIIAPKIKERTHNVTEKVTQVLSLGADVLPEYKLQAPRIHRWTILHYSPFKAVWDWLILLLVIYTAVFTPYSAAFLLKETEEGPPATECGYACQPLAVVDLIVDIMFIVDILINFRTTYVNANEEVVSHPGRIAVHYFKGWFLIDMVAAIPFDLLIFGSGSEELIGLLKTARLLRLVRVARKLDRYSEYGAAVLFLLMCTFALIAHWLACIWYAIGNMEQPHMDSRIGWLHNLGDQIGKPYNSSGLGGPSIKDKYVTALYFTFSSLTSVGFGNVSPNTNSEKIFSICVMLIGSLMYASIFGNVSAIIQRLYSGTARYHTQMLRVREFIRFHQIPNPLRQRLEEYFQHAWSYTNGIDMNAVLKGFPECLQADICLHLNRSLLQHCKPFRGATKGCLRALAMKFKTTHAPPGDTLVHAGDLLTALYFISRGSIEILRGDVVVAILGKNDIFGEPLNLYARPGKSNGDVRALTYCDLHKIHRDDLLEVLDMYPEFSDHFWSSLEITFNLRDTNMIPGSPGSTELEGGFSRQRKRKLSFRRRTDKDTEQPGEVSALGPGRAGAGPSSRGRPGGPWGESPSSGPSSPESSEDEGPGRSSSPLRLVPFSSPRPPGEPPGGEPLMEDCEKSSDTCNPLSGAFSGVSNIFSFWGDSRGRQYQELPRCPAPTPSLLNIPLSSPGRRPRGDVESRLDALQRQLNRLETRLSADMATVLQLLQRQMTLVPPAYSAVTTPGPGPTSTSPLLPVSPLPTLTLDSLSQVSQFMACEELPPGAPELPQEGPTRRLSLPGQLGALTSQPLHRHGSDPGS

Data set [4] concerns the target T1, hERG (KCNH2). The data set can be described thus: Inhibition of hERG current by patch clamp electrophysiology assay. The format is toxicity. (In general: hERG is a cardiac potassium channel; its block is linked to QT prolongation.)

pKi: −log10 of the molar value.

5-hydroxytryptamine receptor 6, sequence (P50406 whole entry): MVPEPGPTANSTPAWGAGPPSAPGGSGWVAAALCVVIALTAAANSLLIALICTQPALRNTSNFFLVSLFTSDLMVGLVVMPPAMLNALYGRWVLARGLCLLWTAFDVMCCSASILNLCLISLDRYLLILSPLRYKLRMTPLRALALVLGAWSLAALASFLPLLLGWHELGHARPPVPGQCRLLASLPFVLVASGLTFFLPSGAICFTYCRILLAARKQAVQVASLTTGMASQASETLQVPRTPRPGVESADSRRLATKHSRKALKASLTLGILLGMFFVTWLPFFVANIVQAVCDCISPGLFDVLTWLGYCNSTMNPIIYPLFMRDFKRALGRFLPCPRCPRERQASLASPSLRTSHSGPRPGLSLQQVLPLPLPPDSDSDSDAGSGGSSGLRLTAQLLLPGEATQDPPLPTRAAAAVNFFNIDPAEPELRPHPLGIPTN

The term pKi denotes the Ki on a negative log10 scale, so that one unit is a factor of ten. Turning to `O=S(=O)(c1ccccc1)N1CCOc2c(N3CCNCC3)cccc21`, the pKi in data set [1] is 7.90.
What is called Kp is tissue or fluid exposure divided by exposure in the circulation. The term inhibition denotes how much of the control response was suppressed. Low values mean a weak effect, high ones a strong effect. By IC20 is commonly meant the concentration needed for an effect of 20%. Consider `O=S(=O)(c1ccccc1F)N1CCOc2c(N3CCNCC3)cccc21`, for which the partition ratio (Kp) at 1 h in data set [2] worked out at 1.8. Also, 1 µM produced 9.9% inhibition in data set [3]. Moreover, in data set [4], the IC20 amounted to 2200 nM.
`O=S(=O)(c1cccc(Cl)c1)N1CCOc2c(N3CCNCC3)cccc21`: the Kp at 1 h in data set [2] is 1.4. Besides, in data set [1], the negative logarithm of the Ki (pKi) was 8.70.
On to `O=S(=O)(c1cccc(F)c1)N1CCOc2c(N3CCNCC3)cccc21`, for which, in data set [1], the pKi is 8.00.
On the same count and under the same terms, with `CS(=O)(=O)Nc1cccc(S(=O)(=O)N2CCOc3c(N4CCNCC4)cccc32)c1` the figure was 6.70.
The same measure, in the same setting: with `CS(=O)(=O)c1ccccc1S(=O)(=O)N1CCOc2c(N3CCNCC3)cccc21` the figure was 6.50.
Turning to `O=S(=O)(c1cccc2cccnc12)N1CCOc2c(N3CCNCC3)cc(Cl)cc21`, the pKi in data set [1] is 9.20.
In turn, `Cc1cc(N2CCNCC2)c2c(c1)N(S(=O)(=O)c1ccccc1F)CCO2` returned an inhibition at 1 µM in data set [3] of 26.5%. Also, the pKi in data set [1] is 9.40.
For `Cc1cc(N2CCNCC2)c2c(c1)N(S(=O)(=O)c1ccccc1C#N)CCO2`, in that order: 14.2% and 8.70.
On the same counts, the results for `O=S(=O)(c1ccccc1F)N1CCOc2c(N3CCNCC3)cc(F)cc21` are 26% and 9.20.
On to `O=S(=O)(c1ccccc1F)N1CCOc2c(N3CCNCC3)cc(Cl)cc21`, for which, in data set [2], the Kp at 1 h stood at 2.7. This molecule also returned an inhibition at 1 µM in data set [3] of 45.2%. In addition, the pKi in data set [1] is 9.40.
On the same counts, the results for `COc1cc(N2CCNCC2)c2c(c1)N(S(=O)(=O)c1ccccc1)CCO2` are 0.8, 34% and 9.40.
As to `CC(C)(C)c1cc(N2CCNCC2)c2c(c1)N(S(=O)(=O)c1ccccc1F)CCO2`, in data set [1], the pKi was 8.10.
On the same count and under the same terms, with `Nc1ccc(S(=O)(=O)N2CCOc3c(N4CCNCC4)cc(F)cc32)cc1` the figure was 8.90; with `CC1(C)CN(S(=O)(=O)c2ccccc2F)c2cccc(N3CCNCC3)c2O1`, 9.50.
In the case of `Nc1cccc2c1OCCN2S(=O)(=O)c1ccccc1F`, in data set [1], the pKi is 6.20.
The same measure, in the same setting: the figure for `Cc1cc(N2CC(C)NC(C)C2)c2c(c1)N(S(=O)(=O)c1ccc(Cl)cc1)CCO2` (stereo not given) is 7.40; for `CC1(C)CN(S(=O)(=O)c2ccccc2)c2cc(F)cc(C3CCNCC3)c2O1` it is 8.40; for `CN(C)CCNc1cccc2c1OC(C)(C)CN2S(=O)(=O)c1cccc(F)c1` it is 6.90.
As to `Cc1cc(N2CCNCC2)c2c(c1)N(S(=O)(=O)c1ccccc1)CCO2`, in data set [2], the Kp at 1 h amounted to 1. In data set [3], this molecule gave an inhibition at 1 µM of 23.2%. For the same molecule, the pKi in data set [1] is 8.60.
In the case of `COc1cc(N2CCNCC2)c2c(c1)N(S(=O)(=O)c1ccccc1F)CCO2`, the pKi in data set [1] is 9.80.
Turning to `O=S(=O)(c1ccccc1F)N1CC2(CCC2)Oc2c(N3CCNCC3)cccc21`, the pKi in data set [1] is 9.20.
Still for that read-out and setting: the figure for `O=S(=O)(c1ccccc1)N1CCOc2c(N3CCCNCC3)cc(Cl)cc21` is 8.40.
Regarding `O=S(=O)(c1ccccc1Cl)N1CCOc2c(N3CCNCC3)cccc21`, in data set [2], the Kp at 1 h is 1.6. This molecule had an inhibition at 1 µM in data set [3] of 28.2%. For the same molecule, the pKi in data set [1] is 8.50.
For the molecule `O=S(=O)(c1cccc2ccccc12)N1CCOc2c(N3CCNCC3)cc(Cl)cc21`, the negative logarithm of the Ki (pKi) in data set [1] was 9.10.
On the same count and under the same terms, with `CC1(C)CN(S(=O)(=O)c2cccc(F)c2)c2cc(F)cc(C3CCNCC3)c2O1` the figure was 8.30.
